M4 antag = CHRM4 antagonism in calcium assay | P08173 | CHO-hM4 cells, ACh EC80, Fluo-8 calcium fluorescence | inhibition, % at 3 µM | 360,000 compounds, 0.73% hits;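 active = inhibition above its plate's cutoff, the mean inhibition of sample wells plus 3 SD, cut at about 27% in these data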
M5 antag = antagonists of human muscarinic M5 receptor (CHRM5). inhibition, % at 3 µM. AID 624040. CHO-hM5 cells, Fluo-8 calcium fluorescence, ACh EC80. 360,000 compounds, 0.59% hits;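 active = inhibition above a per-plate cutoff, the mean of that plate's test compounds plus 3 SD, cut at about 27% in these data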
Target sequence (P08912 whole entry, looked up): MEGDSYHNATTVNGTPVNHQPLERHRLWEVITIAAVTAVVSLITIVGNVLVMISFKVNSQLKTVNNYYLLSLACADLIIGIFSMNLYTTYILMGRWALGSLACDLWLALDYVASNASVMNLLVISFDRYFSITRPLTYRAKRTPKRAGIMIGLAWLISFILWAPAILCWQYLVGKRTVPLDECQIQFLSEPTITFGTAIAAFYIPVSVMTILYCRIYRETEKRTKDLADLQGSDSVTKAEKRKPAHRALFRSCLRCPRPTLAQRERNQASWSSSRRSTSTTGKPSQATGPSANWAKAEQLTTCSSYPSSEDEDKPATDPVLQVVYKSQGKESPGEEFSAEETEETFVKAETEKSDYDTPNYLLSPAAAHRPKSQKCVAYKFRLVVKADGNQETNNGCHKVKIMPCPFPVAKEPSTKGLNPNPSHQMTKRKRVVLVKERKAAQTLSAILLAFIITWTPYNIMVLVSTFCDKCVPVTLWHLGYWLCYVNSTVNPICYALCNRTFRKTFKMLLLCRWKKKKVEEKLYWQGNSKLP
M4 PAM = potentiates acetylcholine response at human M4 receptor. P08173. CHO-K1 hM4/Gqi5, Fluo-8 calcium fluorescence, ACh EC20; 0% = ACh EC20, 100% = maximal ACh. activation, % at 3 µM. 360,000 compounds, 0.4% hits;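 active = activation above its plate's cutoff, the mean activation of sample wells plus 3 SD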
M5 ag = CHRM5 agonism in calcium assay. activation, % at 3 µM. CHO-K1 hM5 cells, Fluo-8 calcium fluorescence; 0% DMSO wells, 100% maximal acetylcholine response. 360,000 compounds, 0.19% hits. P08912;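 active = activation above the run's mean over test compounds plus 3 SD, cut at about 23% in these data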;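 note: signal is peak over basal fluorescence ratio across the kinetic read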
CHRM4 agonist = agonists of human muscarinic M4 receptor (CHRM4). CHO-K1 hM4/Gqi5, Fluo-8 calcium fluorescence; vehicle 0%, full acetylcholine response 100%. activation, % at 3 µM. 360,000 compounds, 0.14% hits. AID 624127;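 active = activation above the run mean over all test wells plus 3 SD, cut at about 32% in these data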;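 note: peak over basal fluorescence ratio per well then scaled between controls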
M5 PAM = positive allosteric modulators of human muscarinic M5 receptor | P08912 | CHO-K1 hM5, Fluo-8 calcium, ACh EC20 PAM; 0% = ACh EC20, 100% = ACh EC100 | activation, % at 3 µM | 360,000 compounds, 0.3% hits;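 active = activation above the run cutoff, the mean activation of all test compounds plus 3 SD, cut at about 18% in these data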
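Test system: CHO-K1 hM5 cells / Doses: single-point, 3 µM nominal / Times: Post-acetylcholine fluorescence recording 140 s / Technique: Fluo-8 calcium fluorescence / Measure: Max/basal fluorescence ratio as % of EC20–EC100 ACh window / Benchmarks: low control EC20 acetylcholine (0%), high control EC100 acetylcholine (100%) / Replicates: one well per compound, no replicates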
Numbers stand for hits; 0 = inactive. Hits are enriched below; roughly 1.9% of the tested compounds scored in any of these assays.

SMILES	M4 antag	M5 antag	M4 PAM	M5 ag	CHRM4 agonist	M5 PAM
CCOC(=O)[C@]12CCC=C1N(Cc1ccc(Cl)cc1Cl)C(=O)[C@H](CC(=O)N1CCC(c3ccccc3)CC1)C2	0	0	0	0	0	0
Cc1ccc(NC(=O)C2(C)Cc3ccccc3C(=O)O2)cc1 (stereo not drawn)	0	0	24.8	0	0	0
CCOC(=O)Cn1c2c(c(=N)c3c1CCC3)CCC2	0	0	0	0	0	0
CC(OC(=O)C1CCCCC1)C(=O)Nc1ccc(S(N)(=O)=O)cc1 (stereo not drawn)	0	0	22	0	0	0
O=C(OCc1ccccc1)/C(=C/c1ccc(Cl)cc1)NC(=O)c1ccccc1Cl	0	0	0	0	0	0
COc1cc(Cl)ccc1OCc1cc(C(=O)N2CCCC(OC)C2)no1 (stereo not drawn)	0	28.7	0	0	0	0
Nc1c(C(=O)O)sc2nc(-c3ccccc3)cc(-c3ccc(Cl)cc3)c12	0	0	0	0	0	0
CCOC(=O)c1c(NC(=O)COC(=O)Cn2cnc3c2c(=O)n(C)c(=O)n3C)sc(C)c1CC	0	0	24	0	0	0
CC(C)CSC1=NSC2=NC(=O)/C(=C\c3coc4ccccc4c3=O)C(=N)N12	52.0	68.1	0	168.2	89.5	0
O=C(NCc1ccccc1)c1ccc(NC2=NC3CS(=O)(=O)CC3S2)cc1 (stereo not drawn)	0	0	0	0	0	0
Nc1nnc(SCC(=O)Nc2cccnc2Cl)s1	0	0	23	0	0	0
COc1cc(/C=C2\SC(=S)N(CCC(=O)Nc3ccccc3)C2=O)cc(OC)c1OC	0	0	0	0	0	0
COc1ccc(NC(=O)/C(=C\c2ccc(OS(=O)(=O)c3ccc(C)cc3)cc2)NC(=O)c2ccccc2)cc1	0	0	0	0	0	0
O=C(Cn1nnc(-c2ccc(CN3CCOCC3)cc2)n1)N(c1ccccc1)c1ccccc1	0	0	0	0	0	22.6
O=C(OCn1ncc(Br)c(Br)c1=O)c1ccccc1Cl	0	0	0	0	0	0
CCCCn1c(N)c(N(CCOC)C(=O)c2cc(-c3ccccc3Cl)nc3ccccc23)c(=O)[nH]c1=O	0	0	0	0	0	0
O=C(/C=C/c1ccc(Cl)cc1Cl)NCCN1CCOCC1	0	0	30	0	0	0
NC(=O)c1ccc[n+]([C@H]2O[C@@H](COP(=O)([O-])OP(=O)(O)OC[C@H]3O[C@@H](n4cnc5c(N)ncnc54)[C@H](O)[C@@H]3O)[C@H](O)[C@@H]2O)c1	0	0	0	25	80	0
O=C1CCC(c2ccccc2)(C2CCN(Cc3ccccc3)CC2)C(=O)N1 (stereo not drawn)	99	99	0	0	0	0
CSC1=NSC2=NC(=O)/C(=C\c3coc4ccccc4c3=O)C(=N)N12	27.3	0	0	27.1	0	0
Nc1cccc([N+](=O)[O-])c1	0	0	0	0	0	0
CCN(CC)c1ccc2nc3ccccc3[n+](CC)c2c1	27.4	0	0	0	0	0
Clc1ccc(C[n+]2csc3ccccc32)cc1	0	0	0	0	0	0
CCOC(=O)c1c(NC(=O)CSc2nnc(-c3ccc(C)cc3)o2)sc(C(C)=O)c1C	0	0	0	0	0	0
CCCc1nc2n[nH]c(N)c2c2c1CCC2	0	0	0	0	0	0
Cc1ccc(C(=O)NNC(=O)c2csc(N3CCOCC3)n2)s1	0	0	0	0	0	0
Clc1ccc(Sc2ccc(/C=N/n3cnnc3)o2)cc1	0	0	24.4	0	0	0
Cc1ccc(NC(=O)CS(=O)CC(=O)N(C(C)C(=O)NC2CCCCC2)C(C)(C)C)cc1 (stereo not drawn)	0	27.5	0	0	0	0

Source: PubChem BioAssay
